Test results: article PMC12830962 (Nature Communications, 2025)
Ends that are not written are not given here. * marks the point of attachment. Biotin = O=C1N[C@H]2[C@H](CS[C@H]2CCCCC(=O)*)N1; Ahx = NCCCCCC(=O)O

Legend:
[1] = system: human adipocytes from a type 2 diabetic donor (PT5022); assay: Glucose uptake assay, adipocytes from type 2 diabetic donor; type: cell-based; details: 100 nM insulin
How it was run: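 Adipocytes from a type 2 diabetic donor were differentiated from preadipocytes and exposed on day 7 to test compound in DMEM with 0.2% BSA for 24 h. Uptake was read by luminescence (Glucose Uptake-Glo).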

[2] = biological target: T1, Gal4-PPARα (PPARα-LBD) (Homo sapiens, UniProt Q07869); assay: Gal4-PPARα LBD::UAS-luciferase reporter cotransfection assay in HEK293T cells; type: cell-based; details: 1 μΜ compound
T1 sequence (Q07869 239-466 limits assumed): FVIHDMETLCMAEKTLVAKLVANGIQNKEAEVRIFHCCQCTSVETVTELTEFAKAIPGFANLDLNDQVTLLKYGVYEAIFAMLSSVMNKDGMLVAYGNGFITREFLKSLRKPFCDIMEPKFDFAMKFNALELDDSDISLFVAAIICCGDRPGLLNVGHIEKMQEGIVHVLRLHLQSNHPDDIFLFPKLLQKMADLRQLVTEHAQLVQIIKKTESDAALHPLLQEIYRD
How it was run: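 HEK293T cells were seeded at 3.3 × 10^6 per 10-cm plate. After 24 h they were PEI-transfected with 8 μg total DNA, Gal4-PPAR LBD plasmid and UAS-luciferase reporter at 1:1. After a further 24 h, cells were replated at 10,000 cells/well in 384-well plates, left 3 h, then given test compound or DMSO for 18 h. Luciferase was read with Britelite Plus.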

[3] = biological target: T2, His-hPPARγ-LBD (PPARγ2 residues 231–505) (human, UniProt P37231-1 231-505); assay: AlphaScreen or HTRF
T2 sequence (looked up): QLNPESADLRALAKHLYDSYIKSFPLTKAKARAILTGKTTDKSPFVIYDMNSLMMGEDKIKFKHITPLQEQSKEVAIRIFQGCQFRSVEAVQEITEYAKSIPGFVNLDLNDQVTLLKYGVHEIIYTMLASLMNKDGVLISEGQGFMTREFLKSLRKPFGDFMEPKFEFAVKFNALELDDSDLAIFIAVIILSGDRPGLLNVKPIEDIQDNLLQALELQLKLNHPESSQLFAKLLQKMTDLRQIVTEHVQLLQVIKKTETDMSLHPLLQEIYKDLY

Molecule	insulin-stimulated glucose uptake compared to DMSO [1]	PPARα activation compared to that observed with GW7647 treatment [2]	binding result [3]
CN(CCOc1ccc(CC2SC(=O)NC2=O)cc1)c1ccccn1 (stereo not shown) [Rosi, rosiglitazone]	significantly enhanced	–	–
Cc1c(C)n(Cc2cccc(OC(C)(C)C(=O)O)c2)c2ccc(C(=O)N[C@@H](C)c3ccc(C(C)(C)C)cc3)cc12 [SR10171]	significantly enhanced	~ 45%	–
{Biotin-Ahx}-LTERHKILHRLLQEGSPSD [biotin-Ahx-SRC1-2 coactivator peptide]	–	–	binds
